Cneo AK release: Cryptococcus neoformans lysis via adenylate kinase release | hit rate 0.2% among 360,000 | AID 651654 | lysis activity, % at 15 µM | C. neoformans lysis, adenylate kinase release luminescence, 4 h; normalised: neutral wells 0, clomiphene wells 100;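 active = mean lysis activity across replicates of at least 80%, whatever share of replicates individually reach that level; inactive = mean lysis activity below 80%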
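Material – log-phase Cryptococcus neoformans yeast cells · Input – 5 × 10^6 yeast cells/mL · Medium – fresh YPD growth medium · Doses – single compound concentration per well · Timing – static 4 h at 37 °C with compound, 1 h detection · Detection – adenylate kinase release luminescence · Read-out – signal increase indicating cell lysis · Control set – Clomiphene as positive lysis control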
MT1-MMP act inh: blocks activation of human MT1-MMP | hit rate 0.061% among 360,000 | P50281 | HT1080 RFP-PRO-GFP cells, GFP/RFP ratio fluorescence, overnight; percent of plate control window, DMSO zero | AID 651647 | GFP/RFP ratio change, % at 20 µM;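 active = GFP/RFP ratio change of at least 30% with cell ATP level not reduced by more than half and red fluorescence within 50% of control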
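Test system: HT1080 RFP-PRO-GFP cells; Benchmarks: DMSO and RFP-L50D-GFP cell wells; Timing: cells overnight before dosing, compound overnight, 37 °C, 5% CO2; Compound: one 20 µM compound dose with 1% DMSO; Read-out: GFP/RFP fluorescence ratio.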
rRNA inh HTS: selective bacterial rRNA inhibition in E. coli; GFP signal change (wild-type ribosome), % (concentration not given with the values); E. coli WT GFP vs humanized-ribosome RFP mutants, fluorescence, 24 h; stronger effect = lower value; DMSO median 0, no signal -100; hit rate 1.6% among 350,000; AID 720706;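 active = significant combined selectivity score with lowered wild-type GFP, culture density cut under 30%, mutant RFP and density less affected; inactive = any of these conditions unmet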
SKN-1 inh: C. elegans SKN-1 inhibition. C. elegans VP596 Pgst-4::GFP/RFP ratio, acrylamide-induced, 24 h. inhibition, % at 21.8 µM. hit rate 0.49% among 360,000;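 active = interference check ratio from 0.5 to 1.5 plus GFP to RFP signal ratio inhibition reaching or exceeding a fixed threshold, cut at about 30% in these data, passing the limit was not always enough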
DAGLB inhibitor: blocks human DAGLB lipase activity. Q8NCG7. HEK293T DAGLB membrane lysate, EnzChek fluorogenic substrate. inhibition, % at 5.17 µM. hit rate 0.059% among 340,000. AID 504411; in the data active = inhibition above about 34%;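 note: 0% = enzyme with vehicle and 100% = wells lacking enzyme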
Target sequence (Q8NCG7 whole entry, looked up): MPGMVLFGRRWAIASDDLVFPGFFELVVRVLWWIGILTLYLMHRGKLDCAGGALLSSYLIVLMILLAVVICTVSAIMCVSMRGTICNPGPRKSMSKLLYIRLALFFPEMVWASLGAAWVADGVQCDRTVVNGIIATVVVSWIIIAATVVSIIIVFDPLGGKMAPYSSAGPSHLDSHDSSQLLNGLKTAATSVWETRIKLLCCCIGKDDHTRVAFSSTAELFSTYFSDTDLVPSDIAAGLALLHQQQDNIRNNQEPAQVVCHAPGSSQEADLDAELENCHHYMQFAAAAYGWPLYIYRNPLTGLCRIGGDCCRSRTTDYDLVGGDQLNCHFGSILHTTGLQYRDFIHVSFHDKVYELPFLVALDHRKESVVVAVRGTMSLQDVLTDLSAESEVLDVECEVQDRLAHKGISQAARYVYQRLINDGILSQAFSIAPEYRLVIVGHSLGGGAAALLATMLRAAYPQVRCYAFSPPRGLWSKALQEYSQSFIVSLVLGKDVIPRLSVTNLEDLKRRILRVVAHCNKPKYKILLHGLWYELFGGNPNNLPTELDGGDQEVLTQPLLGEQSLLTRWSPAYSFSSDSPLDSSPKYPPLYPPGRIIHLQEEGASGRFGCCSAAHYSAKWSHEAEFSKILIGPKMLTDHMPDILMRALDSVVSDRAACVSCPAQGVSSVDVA
hiPSC survival: enhancers of human iPSC single-cell survival; survival enhancement, % at 20 µM; hiPSC single-cell survival, ATPlite luminescence; 100% = ROCK inhibitor wells, 0% = DMSO; hit rate 0.044% among 360,000; in the data active = survival enhancement above about 18%;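 note: cells exposed to compounds for 16 hours before the ATP read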
The depositor's hits bear a star. Sampled rows, rich in hits. Any-hit rate of the full collection: about 1.8%.

Screening Cc1ccc(NC(=O)CNC(=O)c2ccc(OC(F)F)cc2)cc1S(=O)(=O)N1CCCCCC1 returned Cneo AK release 1, MT1-MMP act inh 2, rRNA inh HTS -23*, SKN-1 inh -4, DAGLB inhibitor -3 and hiPSC survival -1.
C[C@@H]1CN([C@H](C)CO)C(=O)c2cc(-c3cccc(F)c3)cnc2O[C@H]1CN(C)Cc1ccccc1 was read as Cneo AK release 116* and rRNA inh HTS -1.
COc1cccc(/C=N/NC(=O)c2ccc(N3CCCC3=O)cc2)c1 was read as Cneo AK release 0, MT1-MMP act inh -4, rRNA inh HTS -19*, SKN-1 inh 2, DAGLB inhibitor -2 and hiPSC survival 0.
Screening CCCN1[C@@H]2c3ccc(-c4cccc(F)c4)c(=O)n3C[C@H]1[C@H](CO)[C@H]2C(=O)NCC returned Cneo AK release -1 and rRNA inh HTS 0.
Screening CCN1[C@@H]2c3ccc(-c4ccccc4OC)c(=O)n3C[C@@H]2[C@@H](CO)[C@@H]1C(=O)NCc1ccc(F)cc1 returned Cneo AK release -5 and rRNA inh HTS -4.
Screening CCCNC(=O)c1ccc(N2CCC3(CC2)CC(c2ccccc2)=NO3)c([N+](=O)[O-])c1 returned Cneo AK release 4, MT1-MMP act inh 9, rRNA inh HTS -10, SKN-1 inh -1, DAGLB inhibitor 9 and hiPSC survival -3.
CCCC(=O)Nc1ccc2c(c1)OC[C@H](C)N(Cc1cncnc1)C[C@@H](C)[C@H](OC)CN(C)C2=O was read as Cneo AK release 1 and rRNA inh HTS -4.
CCCN(CC1CC1)C(=O)CSc1ncnc2sccc12 was read as MT1-MMP act inh -9, rRNA inh HTS -18*, SKN-1 inh -11, DAGLB inhibitor -3 and hiPSC survival 2.
`CCN(CC)c1ccc(/C=N/NC(=O)c2ccoc2C)c(O)c1` gave Cneo AK release 0, rRNA inh HTS -34*, SKN-1 inh -8, DAGLB inhibitor 8 and hiPSC survival -1.
`CCOc1ccccc1NC(=O)NNS(=O)(=O)c1cc(C)ccc1C` gave Cneo AK release -1, MT1-MMP act inh 1, rRNA inh HTS -21, SKN-1 inh -4, DAGLB inhibitor 0 and hiPSC survival 0.
COc1ccc(N2C(=O)CC(Sc3nc(C)cc(C)c3C#N)C2=O)cc1 (stereo not drawn) was read as Cneo AK release -1, MT1-MMP act inh 6, SKN-1 inh -2, DAGLB inhibitor 4 and hiPSC survival 1.
Screening O=S(=O)(N[C@H]1CC[C@H](CCn2cc(-c3ccc(F)cc3)nn2)O[C@H]1CO)c1ccccc1F returned Cneo AK release 9 and rRNA inh HTS -6.
`C[C@@H]1CN([C@@H](C)CO)C(=O)c2cc(NC(=O)CCC(F)(F)F)ccc2O[C@@H](C)CCCCO[C@@H]1CN(C)C(=O)Nc1ccc2c(c1)OCO2` gave Cneo AK release -1 and rRNA inh HTS -1.
`COc1ccc(NC(=O)Nc2ccc3c(c2)C(=O)N([C@@H](C)CO)C[C@@H](C)[C@H](CN(C)C(=O)Nc2ccc(OC)cc2)O3)cc1` gave Cneo AK release 2 and rRNA inh HTS 2.
Screening CCOc1ccc(N(C(=O)Cn2nnc3ccccc32)C(C(=O)NC(C)(C)CC)c2cccn2C)cc1 (stereo not drawn) returned Cneo AK release -5, MT1-MMP act inh -5, SKN-1 inh 3, DAGLB inhibitor 0 and hiPSC survival -1.
O=C(Nc1cccc(-c2csc(Nc3ccccc3)n2)c1)c1ccccc1 was read as Cneo AK release -25, MT1-MMP act inh 5, rRNA inh HTS 4, SKN-1 inh 46*, DAGLB inhibitor 3 and hiPSC survival -2.
Brc1ccc(-c2csc(-c3ccncc3)n2)cc1 was read as MT1-MMP act inh 3, SKN-1 inh 40*, DAGLB inhibitor -14 and hiPSC survival 3.
For O=C(Nc1ccc2c(c1)[C@@H]1C[C@@H](CC(=O)N3CCCCC3)O[C@@H](CO)[C@@H]1O2)C1CCOCC1 the results were Cneo AK release -1 and rRNA inh HTS 2.
`COc1ccc2cc(C[C@@H]3CC[C@@H](CO)O3)ccc2c1` gave Cneo AK release -2, MT1-MMP act inh 8, rRNA inh HTS -23*, SKN-1 inh 31, DAGLB inhibitor -2 and hiPSC survival -2.
Cc1cc(S(=O)(=O)Nc2ccc3ccccc3c2)c(C)s1 was read as Cneo AK release -2, MT1-MMP act inh -8, rRNA inh HTS -51*, SKN-1 inh 8, DAGLB inhibitor -8 and hiPSC survival -1.
For Cc1[nH]n(-c2ccccc2)c(=O)c1N=Nc1ccc(F)cc1 the results were Cneo AK release 3, MT1-MMP act inh 2, rRNA inh HTS 6, SKN-1 inh 29, DAGLB inhibitor -2 and hiPSC survival 0.
Screening Cc1cccc(N2CCN(Cc3ccc(Br)o3)CC2)c1C returned Cneo AK release 5, MT1-MMP act inh -2, rRNA inh HTS -24, SKN-1 inh -8, DAGLB inhibitor -14 and hiPSC survival 0.
Screening N#C[C@H]1[C@@H](c2ccc(C#CCC3CCCC3)cc2)[C@@H](CO)N1C(=O)c1ccccn1 returned Cneo AK release 111* and rRNA inh HTS -8.
COc1ccc(-c2nnn(CC(=O)N3CCN(c4ccccc4OC)CC3)n2)cc1OC was read as Cneo AK release -1, MT1-MMP act inh -2, rRNA inh HTS -17*, SKN-1 inh -12, DAGLB inhibitor 2 and hiPSC survival -1.
Screening CC(c1cccs1)N(Cc1ccco1)C(=S)Nc1ccccc1Cl (stereo not drawn) returned Cneo AK release 0, MT1-MMP act inh 1, rRNA inh HTS -20*, SKN-1 inh -14, DAGLB inhibitor -6 and hiPSC survival 0.
`CC=Cc1ccc2n(c1=O)C[C@@H]1[C@@H](CO)[C@H](C(=O)Nc3nccs3)N(C(=O)CC)[C@H]21` (mixture of isomers) gave Cneo AK release -3 and rRNA inh HTS 0.
COc1ccccc1-c1cn(CC[C@@H]2CC[C@@H](NC(=O)C3CCCC3)[C@H](CO)O2)nn1 was read as rRNA inh HTS -4.
`CC(C)NC(=O)N(C)C[C@H]1OCCCC[C@@H](C)Oc2ccc(NS(=O)(=O)c3cn(C)cn3)cc2C(=O)N([C@@H](C)CO)C[C@H]1C` gave Cneo AK release 46 and rRNA inh HTS -4.
Screening COc1ccc(F)cc1C(=O)C1CCCN(Cc2cn(C)c3ccccc23)C1 (stereo not drawn) returned Cneo AK release -1, MT1-MMP act inh -4, rRNA inh HTS -31*, SKN-1 inh 5, DAGLB inhibitor 0 and hiPSC survival -1.
`Brc1ccc2[nH]c3c(c2c1)CCC3` gave Cneo AK release 3, MT1-MMP act inh 6, rRNA inh HTS -16*, SKN-1 inh 22, DAGLB inhibitor 0 and hiPSC survival -1.
